Test results published in ChEMBL document CHEMBL1132314, “Synthesis and amyloid binding properties of rhenium complexes: preliminary progress toward a reagent for SPECT imaging of Alzheimer's disease brain” (J Med Chem, 1999).

Legend:
[1] = Bmax value was measured on A-beta-40 fibrils at high salt
How it was run: (§1)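 Synthetic Aβ40 fibrils (50 µM total Aβ40 stock, 20 µL added to 180 µL probe solution) were incubated with probe at 2–18 µM final in pH 7.4 10 mM phosphate, with 100 or 0 mM NaCl. Stocks for the Re complexes were in methanol, ≤3 vol % final. The mixture was held 1 h at 25 °C, then fibrils were pelleted by centrifugation.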

[2] = max value was measured on A-beta-40 fibrils at low salt; how it was run: as §1
[3] = Apparent dissociation constant was measured at 110 mM salt; how it was run: as §1
[4] = Partition coefficient (P); settings: octanol/water
[5] = Apparent dissociation constant was measured at 10 mM salt; how it was run: as §1

Bmax [1]: 2.6
Bmax [2]: 0.6
Kd [3]: 1500 nM
P [4]: 0.16
Kd [5]: 1100 nM
SMILES: Nc1c(/N=N/c2ccc(-c3ccc(/N=N/c4cc(S(=O)(=O)O)c5ccccc5c4N)cc3)cc2)cc(S(=O)(=O)O)c2ccccc12 [CONGO RED]
